From PubChem BioAssay
KCNK3 inh – human KCNK3 channel inhibition, primary screen. B-score at 10 µM. actives 0.84% (n = 340,000). CHO-KCNK3 thallium flux, FluxOR fluorescence; active compounds read low. AID 602410;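 active = B-score under library mean minus 4 SD, starting fluorescence ratio at most library mean plus 5 SD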;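 note: more negative B-score means stronger inhibition of thallium flux through KCNK3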
Target sequence (O14649 whole entry, looked up): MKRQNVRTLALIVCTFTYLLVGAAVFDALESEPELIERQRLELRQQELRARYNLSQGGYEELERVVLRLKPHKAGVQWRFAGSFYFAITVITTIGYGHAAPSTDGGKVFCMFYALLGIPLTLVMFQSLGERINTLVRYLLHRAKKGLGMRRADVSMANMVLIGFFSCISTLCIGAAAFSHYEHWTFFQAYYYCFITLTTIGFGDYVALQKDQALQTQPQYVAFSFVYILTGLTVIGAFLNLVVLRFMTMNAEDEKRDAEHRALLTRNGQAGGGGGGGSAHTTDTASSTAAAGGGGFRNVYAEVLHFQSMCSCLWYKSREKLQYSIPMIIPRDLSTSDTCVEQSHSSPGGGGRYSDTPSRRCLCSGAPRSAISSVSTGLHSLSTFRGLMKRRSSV
KCNK9 inh – human KCNK9 channel inhibition; HEK293 KCNK9, FluxOR thallium flux fluorescence; active compounds read low; Q9NPC2; actives 1.2% (n = 310,000); B-score at 10 µM;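 active = ratio B-score over 3 SD below the library mean, with starting fluorescence within 5 SD of its mean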;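 note: negative B-score means less thallium flux so channel inhibition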
KCNQ1 inh – inhibitors of human KCNQ1 potassium channel | actives 1.3% (n = 310,000) | B-score at 10 µM | CHO-K1 KCNQ1, FluxOR thallium flux fluorescence; active compounds read high;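 active = compounds whose thallium flux B-score, printed positive for inhibition, exceeds three library SD while starting fluorescence stays within three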;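 note: channel opened by potassium depolarization with thallium stimulus after 20 min compound exposure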
KCNQ1 pot – human KCNQ1 channel potentiation or activation; P51787; CHO-K1 KCNQ1, thallium flux FluxOR fluorescence; active compounds read high; B-score at 10 µM; actives 0.35% (n = 310,000);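 active = fluorescence ratio B-score, a plate-corrected score, at least three library SD, with initial intensity B-score within 5 SD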
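System: Stable KCNQ1 CHO-K1 line | Incubation: 90 min dye loading and 20 min compound exposure, both at room temperature | Measure: Ratio B score | Medium: Assay buffer for compound exposure, DMSO matched across wells | Compound dosing: Single-concentration screen | Probe or stimulus: K+/Tl+ depolarizing stimulus | Measured by: Kinetic FluxOR fluorescence, 10 s baseline plus 110 s post-stimulus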
hERG protect – compounds protecting human hERG from proarrhythmic drug block. CHO-hERG, FluxOR thallium flux, dofetilide IC70 present. activation (rescue from dofetilide block), less the hit threshold, % at 10 µM. actives 0.51% (n = 310,000). AID 1511;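 active = activation above the mean of controls blocked by dofetilide plus 5 SD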;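 note: thallium influx through hERG after potassium depolarization seen as dye fluorescence rise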
Active calls of the source: *; i = inactive; / = no result shown. In the library only some 3.1% were active in any assay of this set; here they are far more common.

SMILES	KCNK3 inh	KCNK9 inh	KCNQ1 inh	KCNQ1 pot	hERG protect
FC(F)(F)c1cccc(NC(=S)NC2CCCC2)c1	i	i	i	i	-14
Cc1cccc(NC(=S)NC(=O)c2ccco2)c1C	i	i	i	33*	22*
O=C(NCc1ccc2c(c1)OCO2)c1cccc(Cl)c1	i	i	i	i	-1
COCCCN1CCN(C2Cc3ccccc3Sc3ccc(Cl)cc32)CC1 (stereo not drawn)	i	i	i	i	-26
C/C(=C/CCC(C)C1CCC2(C)C3CCC4C(C)(C)C(=O)CCC4(C)C3=CCC12C)C(=O)O (stereo not drawn)	/	i	i	29*	9.5*
O=C(CNc1cc(S(=O)(=O)N2CCOCC2)ccc1N1CCCC1)Nc1ccc(Cl)cc1	i	/	/	/	/
CC1=C(C(=O)Nc2ccccc2)C(c2ccco2)C(C#N)=C(SCC(=O)OC(C)C)N1 (stereo not drawn)	-9.8*	i	i	i	-25
CC(C)NC(=O)/C(C#N)=C\c1ccc(N(C)C)o1	i	-7*	i	i	-21
O=C(COC(=O)c1cccnc1Cl)NCCC1=CCCCC1	i	i	i	i	-4
COc1ccccc1N(CC(=O)NCCSCc1ccc(C)cc1)S(=O)(=O)c1ccccc1	i	i	10*	i	-18
COC(=O)c1cc(NC(=O)c2cc(-c3ccc(C(F)(F)F)cc3)oc2C(F)(F)F)ccc1N1CCOCC1	i	i	8*	i	2
COc1ccc(-c2nn(-c3ccccc3)cc2/C=C/C(=O)NCCCn2ccnc2)cc1OC	i	i	7*	i	-36
Cc1cccc2c1NC(=O)C21OCC(CO)([N+](=O)[O-])CO1 (stereo not drawn)	i	i	i	i	-1
C/C(=C/CCC(C)[C@H]1CC[C@@]2(C)C3=C(CC[C@]12C)[C@@]1(C)CCC(=O)C(C)(C)[C@@H]1CC3)C(=O)O (stereo partly drawn)	i	i	i	26*	39*
CC1=C(C(=O)OC2CCCC2)C(c2ccc(C)o2)C2=C(CC(c3cccs3)CC2=O)N1 (stereo not drawn)	i	i	8*	i	-10
Cc1ccnc(NC(=O)CNC(=O)c2ccc3ccccc3c2)c1	i	i	i	i	-19
FC(F)Sc1ccc(NC(=S)NC(c2ccccc2)c2ccccc2)cc1	i	i	11*	i	-43
c1ccc(-c2c(-c3ccccc3)n(Cc3ccco3)c3ncnc(NCCCn4ccnc4)c23)cc1	i	i	12*	i	-26
CC1Nc2ncnc(N3CCN(c4ccccc4)CC3)c2N(Cc2ccc(Cl)cc2)C1=O (stereo not drawn)	i	i	i	i	-16
CCOc1cc(C(=O)NC)cc(OCC)c1OCC	i	i	i	i	9.7*
COc1cccc(N2CCN(c3ncnc4c3[nH]c3ccc(F)cc34)CC2C)c1 (stereo not drawn)	-13*	i	13*	i	-38
Cc1ccccc1Nc1nc(N)nc(COC(=O)c2ccc([N+](=O)[O-])o2)n1	i	/	/	/	/
COCCN(CCOC)C(=O)c1ccc(NS(=O)(=O)c2ccc3[nH]c(=O)[nH]c3c2)cc1	i	i	i	i	-5
CN(Cc1ccccc1)C1=CC(=[N+]2CCCCC2)CC(C)(C)C1	i	i	6*	i	-20
CCOc1ccc(NC(=O)C(CC)n2nc(C)c3c(C)n(-c4ccccc4)nc3c2=O)cc1 (stereo not drawn)	i	i	i	i	-5
SMILES	KCNK3 inh	KCNK9 inh	KCNQ1 inh	KCNQ1 pot	hERG protect
COc1ccc(C[C@H]2CN3C(=NC[C@H]3Cc3ccccc3)N2CCNC(=O)c2ccc(C)c(Br)c2)cc1	i	i	7*	i	-27
O=S(=O)(NCC(c1ccco1)N1CCN(c2ccccc2F)CC1)c1ccccc1 (stereo not drawn)	i	-6.9*	i	i	-11
COc1cccc(NC(=O)CN(C)C(=O)c2ccc(S(=O)(=O)Nc3ccccc3F)cc2)c1	i	/	/	/	/
CCN(Cc1ccncc1)Cc1cn(C)nc1-c1ccc(Oc2ccccc2)cc1	i	i	6*	i	-14
O=C(O)c1nc(NCc2ccccc2)ncc1Cl	i	i	i	i	-5
CCC/C=C(\CCC)C(NC(=O)c1ccc(C(=O)OC)cc1)c1ccc(C(=O)OC)cc1 (stereo not drawn)	/	i	6*	i	-4
CN(C)S(=O)(=O)c1ccc(N2CCCC2)c(C(=O)NCC2CCCCC2)c1	i	i	i	i	-7
CCCCC1CC(=O)NC1(C(=O)OCC)C(=O)OCC (stereo not drawn)	i	/	/	/	/
Cc1ccc2c(CN(C)Cc3cccc(F)c3)cc(=O)oc2c1	i	i	i	i	-10
CC(OC(=O)c1cccs1)C(=O)NC1CCCCC1C (stereo not drawn)	i	/	/	/	/
CCCCN1C(=O)C(=Nc2cccc3cnccc23)c2ccccc21	i	-7.2*	i	i	-14
CCOC(=O)N1CCN(C(=O)COC(=O)c2oc3ccc(OC)cc3c2C)CC1	i	i	i	i	-6
COc1ccc(S(=O)(=O)N2CCCCC2)cc1NS(=O)(=O)c1ccccc1	i	/	/	/	/
COc1ccc(NC(=O)CN(c2c(C)cccc2C)S(C)(=O)=O)cc1	i	i	i	i	-13
O=C1C=C(Nc2cccc(Cl)c2)CC(c2ccco2)C1 (stereo not drawn)	i	i	i	i	3
O=C(COC(=O)CCNS(=O)(=O)c1ccc2c(c1)OCCO2)NC1CCCc2ccccc21 (stereo not drawn)	i	i	i	i	5.3*
COc1cc(NC(=O)c2c(-c3ccccc3Cl)noc2C)c2ncccc2c1	i	i	i	i	-12
Cc1ccc(C2=NN(C(=O)CCCC(=O)O)C(c3ccc4c(c3)OCO4)C2)cc1 (stereo not drawn)	i	i	i	i	5.5*
Cc1ccc(NC(=O)C(C)OC(=O)c2ccc(NC(=O)CC#N)cc2)cc1S(=O)(=O)N1CCOCC1 (stereo not drawn)	i	i	i	i	-13
CN1C[C@H]2CON(C)[C@H]2C[C@H]1c1cccc(-c2ccccc2)c1	i	/	/	/	/
CC(C)CCn1c(=O)c2ccccc2c2ccccc2c1=O	i	i	6*	i	-9
CCOc1cc(/C=N/NC(=O)c2nnn(-c3nonc3N)c2C)ccc1OCc1cccc(F)c1	i	i	i	i	-5
C[n+]1c2n(c3ccccc31)N=C(c1ccc(-c3ccccc3)cc1)CS2	i	i	12*	i	-25
CCN(CC)CCN1C(=O)c2ccccc2NC1c1ccccc1F (stereo not drawn)	i	i	i	i	5.1*
CCCOC(=S)NC(=O)c1sc2ccccc2c1Cl	i	i	i	49*	15*
